Legend:
[1] = tested on: Zea mays; test: (§1) Phytotoxicity against Zea mays (maize) assessed as growth inhibition at 300 g.a.i/ha pre-emergent application measured after 15 days by greenhouse crop selectivity assay; format: organism-based; settings: in vivo, other, 360 h
Method in brief: (§2)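 Pre-emergence greenhouse crop selectivity test on pot-grown plants in clay soil (pH 6.5, 1.7% organic matter, 37.5% clay, CEC 12.9 cmol/kg). Stock solutions were diluted with water and applied at 300, 150, 75 or 37.5 g a.i./ha, in triplicate. After 15 days, phytotoxicity was scored visually against untreated controls as % crop growth inhibition, averaged over the triplicates.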

[2] = tested on: Abutilon theophrasti; test: Post-emergence herbicidal activity against Abutilon theophrasti (velvetleaf) assessed as growth inhibition at 15 g.a.i./ha applied at two-leaf stage measured after 15 days; format: functional; settings: 360 h, read-out: GI
Method in brief: (§3)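 Pot-grown weeds sown 5 mm deep in greenhouse clay soil (pH 6.5, 1.7% organic matter, CEC 12.9 cmol/kg) at 22-25 °C. Stock diluted with water and sprayed post-emergence: dicots at 2-leaf stage, monocots at 1-leaf stage. Untreated and DMF solvent controls were included. % growth inhibition was scored visually versus untreated controls after 15 days. Triplicates averaged.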

[3] = tested on: Gossypium; test: Phytotoxicity against Gossypium (cotton) assessed as growth inhibition at 37.5 g.a.i/ha pre-emergent application measured after 15 days by greenhouse crop selectivity assay; format: organism-based; settings: in vivo, other, 360 h; method in brief: as §2
[4] = tested on: Brassica rapa subsp. oleifera; test: Phytotoxicity against Brassica rapa subsp. oleifera assessed as growth inhibition at 37.5 g.a.i/ha pre-emergent application measured after 15 days by greenhouse crop selectivity assay; format: functional; settings: pre-emergence, 360 h, read-out: GI
Method in brief: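 Pot-grown crop in greenhouse clay soil (pH 6.5, 1.7% organic matter, 37.5% clay, CEC 12.9 cmol/kg). Stock diluted with water and applied pre-emergence at 300, 150, 75 or 37.5 g a.i./ha. Cultivated 15 days, then phytotoxicity scored visually as % growth inhibition versus untreated controls. Triplicate treatments, averaged.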

[5] = tested on: Amaranthus spinosus; test: Post-emergence herbicidal activity against Amaranthus spinosus assessed as growth inhibition at 7.5 g.a.i./ha applied at two-leaf stage measured after 15 days; format: functional; settings: 360 h, read-out: GI; method in brief: as §3
[6] = tested on: Setaria viridis; test: Post-emergence herbicidal activity against Setaria viridis (green foxtail) assessed as growth inhibition at 15 g.a.i./ha applied at one-leaf stage measured after 15 days; format: functional; settings: 360 h, read-out: GI; method in brief: as §3
[7] = tested on: Gossypium; test: Phytotoxicity against Gossypium (cotton) assessed as growth inhibition at 7.5 to 60 g.a.i/ha post-emergent application measured after 15 days by greenhouse crop selectivity assay; format: organism-based; settings: in vivo, other, 360 h
Method in brief: (§4)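 Postemergence crop selectivity test on pot-grown plants in a greenhouse, in clay soil (pH 6.5, 1.7% organic matter, CEC 12.9 cmol/kg). Stock was diluted with water and sprayed at 60, 30, 15 or 7.5 g a.i./ha, in triplicate. Growth inhibition was rated visually against untreated controls after 15 days and given as the triplicate mean percentage.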

[8] = tested on: Chenopodium album; test: Pre-emergence herbicidal activity against Chenopodium album assessed as growth inhibition at 75 g.a.i./ha applied 24 hr after seeds were sown measured after 15 days; format: functional; settings: read-out: GI
Method in brief: (§5)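 Weeds sown 5 mm deep in pots of greenhouse clay soil (pH 6.5, 37.5% clay, CEC 12.9 cmol/kg) and grown at 22-25 °C. Water-diluted formulation was applied pre-emergence 24 h after sowing. Untreated and DMF solvent controls were included. Growth inhibition was visually rated in % against untreated controls after 15 days, as the mean of triplicates.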

[9] = tested on: Digitaria sanguinalis; test: Post-emergence herbicidal activity against Digitaria sanguinalis(hairy crabgrass) assessed as growth inhibition at 15 g.a.i./ha applied at one-leaf stage measured after 15 days; format: functional; settings: 360 h, read-out: GI; method in brief: as §3
[10] = tested on: Chenopodium album; test: Pre-emergence herbicidal activity against Chenopodium album assessed as growth inhibition at 37.5 g.a.i./ha applied 24 hr after seeds were sown measured after 15 days; format: functional; settings: read-out: GI; method in brief: as §5
[11] = tested on: Setaria viridis; test: Post-emergence herbicidal activity against Setaria viridis (green foxtail) assessed as growth inhibition at 7.5 g.a.i./ha applied at one-leaf stage measured after 15 days; format: functional; settings: 360 h, read-out: GI; method in brief: as §3
[12] = tested on: Arachis hypogaea; test: Phytotoxicity against Arachis hypogaea (peanut) assessed as growth inhibition at 75 g.a.i/ha pre-emergent application measured after 15 days by greenhouse crop selectivity assay; format: organism-based; settings: in vivo, other, 360 h; method in brief: as §2
[13] = tested on: Digitaria sanguinalis; test: Post-emergence herbicidal activity against Digitaria sanguinalis (hairy crabgrass) assessed as growth inhibition at 37.5 g.a.i./ha applied at one-leaf stage measured after 15 days; format: functional; settings: 360 h, read-out: GI; method in brief: as §3
[14] = tested on: Amaranthus spinosus; test: Pre-emergence herbicidal activity against Amaranthus spinosus assessed as growth inhibition at 15 g.a.i./ha applied 24 hr after seeds were sown measured after 15 days; format: functional; settings: read-out: GI; method in brief: as §5
[15] = tested on: Echinochloa crus-galli; test: Post-emergence herbicidal activity against Echinochloa crus-galli (barnyard grass) assessed as growth inhibition at 75 g.a.i./ha applied at one-leaf stage measured after 15 days; format: functional; settings: 360 h, read-out: GI; method in brief: as §3
[16] = tested on: Zea mays; test: Phytotoxicity against Zea mays (maize) assessed as growth inhibition at 75 g.a.i/ha pre-emergent application measured after 15 days by greenhouse crop selectivity assay; format: organism-based; settings: in vivo, other, 360 h; method in brief: as §2
[17] = tested on: Digitaria sanguinalis; test: Pre-emergence herbicidal activity against Digitaria sanguinalis (hairy crabgrass) assessed as growth inhibition at 15 g.a.i./ha applied 24 hr after seeds were sown measured after 15 days; format: functional; settings: read-out: GI; method in brief: as §5
[18] = tested on: Chenopodium album; test: Pre-emergence herbicidal activity against Chenopodium album assessed as growth inhibition at 15 g.a.i./ha applied 24 hr after seeds were sown measured after 15 days; format: functional; settings: read-out: GI; method in brief: as §5
[19] = tested on: Echinochloa crus-galli; test: Pre-emergence herbicidal activity against Echinochloa crus-galli (barnyard grass) assessed as growth inhibition at 37.5 g.a.i./ha applied 24 hr after seeds were sown measured after 15 days; format: functional; settings: read-out: GI; method in brief: as §5
[20] = tested on: Gossypium; test: (§6) Phytotoxicity against Gossypium (cotton) assessed as growth inhibition at 300 g.a.i/ha pre-emergent application measured after 15 days by greenhouse crop selectivity assay; format: organism-based; settings: in vivo, other, 360 h; method in brief: as §2
[21] = tested on: Triticum aestivum; test: Phytotoxicity against Triticum aestivum (wheat) assessed as growth inhibition at 37.5 g.a.i/ha pre-emergent application measured after 15 days by greenhouse crop selectivity assay; format: organism-based; settings: in vivo, other, 360 h; method in brief: as §2
[22] = tested on: Setaria viridis; test: Pre-emergence herbicidal activity against Setaria viridis (green foxtail) assessed as growth inhibition at 75 g.a.i./ha applied 24 hr after seeds were sown measured after 15 days; format: functional; settings: read-out: GI
Method in brief: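 Preliminary pre-emergence screen at a single rate of 75 g a.i./ha. Stock diluted with water and sprayed on greenhouse pots 24 h after seeds were sown 5 mm deep in clay soil (pH 6.5, 1.7% organic matter); grown at 22-25 °C. Untreated and DMF solvent controls included; triplicate. Visual % growth inhibition vs untreated after 15 days, averaged and banded (>80% top band).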

[23] = tested on: Brassica rapa subsp. oleifera; test: Phytotoxicity against Brassica rapa subsp. oleifera assessed as growth inhibition at 7.5 to 60 g.a.i/ha post-emergent application measured after 15 days by greenhouse crop selectivity assay; format: organism-based; settings: in vivo, other, 360 h; method in brief: as §4
[24] = tested on: Glycine max; test: Phytotoxicity against Glycine max (soybean) assessed as growth inhibition at 37.5 g.a.i/ha pre-emergent application measured after 15 days by greenhouse crop selectivity assay; format: organism-based; settings: in vivo, other, 360 h; method in brief: as §2
[25] = as §1; format: organism-based; settings: in vivo, 300 g.a.i/ha, read-out: GI; method in brief: as §2
[26] = Phytotoxicity against Triticum aestivum (wheat) assessed as growth inhibition at 150 g.a.i/ha pre-emergent application measured after 15 days by greenhouse crop selectivity assay; format: organism-based; settings: in vivo, 150 g.a.i/ha, read-out: GI; method in brief: as §2
[27] = Phytotoxicity against Triticum aestivum (wheat) assessed as growth inhibition at 75 g.a.i/ha pre-emergent application measured after 15 days by greenhouse crop selectivity assay; format: organism-based; settings: in vivo, 75 g.a.i/ha, read-out: GI; method in brief: as §2
[28] = as §6; format: organism-based; settings: in vivo, 300 g.a.i/ha, read-out: GI; method in brief: as §2

| Structure (SMILES) | inhibition of growth at 15 g/ha [2] | growth inhibition (GI) [3] | inhibition of growth at 37.5 g/ha [4] | inhibition of growth at 7.5 g/ha [5] | inhibition of growth at 15 g/ha [6] | Activity [7] | inhibition of growth at 75 g/ha [8] | inhibition of growth at 15 g/ha [9] | inhibition of growth at 37.5 g/ha [10] | inhibition of growth at 7.5 g/ha [11] | growth inhibition (GI) [12] | inhibition of growth at 37.5 g/ha [13] | inhibition of growth at 15 g/ha [14] | inhibition of growth at 75 g/ha [15] | inhibition of growth at 15 g/ha [17] | inhibition of growth at 15 g/ha [18] | inhibition of growth at 37.5 g/ha [19] | inhibition of growth at 75 g/ha [22] | Activity [23] | growth inhibition (GI) [24] | further results |
| --- | --- | --- | --- | --- | --- | --- | --- | --- | --- | --- | --- | --- | --- | --- | --- | --- | --- | --- | --- | --- | --- |
| CCOC(=O)C(CC)N1C(=O)C(C)Oc2cc(F)c(N3C(=O)C4=C(CCCC4)C3=O)cc21 (centres undefined) | 100% | Not Active | > 10% | 100% | 30% | Toxic | > 80% | 50% | 100% | 20% | Not Active | 70% | 100% | > 80% | 0% | 100% | 0% | > 80% | Toxic | Not Active | growth inhibition (GI) [1]: Not Active; growth inhibition (GI) [16]: Not Active; growth inhibition (GI) [20]: Not Active; growth inhibition (GI) [21]: Not Active |
| C#CCN1C(=O)COc2cc(F)c(N3C(=O)C4=C(CCCC4)C3=O)cc21 [FLUMIOXAZIN] | 100% | Not Active | > 10% | 100% | 90% | Toxic | > 80% | 90% | 100% | 80% | Not Active | 95% | 100% | > 80% | 50% | 100% | 70% | > 80% | Toxic | Not Active | inhibition at 360 h [25]: > 10%; inhibition at 360 h [26]: > 10%; inhibition at 360 h [27]: > 10%; inhibition at 360 h [28]: > 10% |
| COC(=O)C(C)N1C(=O)C(C)Oc2cc(F)c(N3C(=O)C4=C(CCCC4)C3=O)cc21 (centres undefined) | 100% | Not Active | > 10% | 100% | 50% | Toxic | > 80% | 20% | 100% | 10% | Not Active | 60% | 100% | > 80% | 10% | 100% | 80% | > 80% | Toxic | Not Active | inhibition at 360 h [25]: > 10%; inhibition at 360 h [26]: > 10%; inhibition at 360 h [27]: > 10%; growth inhibition (GI) [16]: Not Active; inhibition at 360 h [28]: > 10%; growth inhibition (GI) [21]: Not Active |
| CCOC(=O)C(C)N1C(=O)C(C)Oc2cc(F)c(N3C(=O)C4=C(CCCC4)C3=O)cc21 (centres undefined) | 100% | Not Active | > 10% | 100% | 30% | Toxic | > 80% | 30% | 100% | 20% | Not Active | 50% | 95% | > 80% | 40% | 100% | 30% | > 80% | Toxic | Not Active | growth inhibition (GI) [1]: Not Active; inhibition at 360 h [26]: > 10%; growth inhibition (GI) [16]: Not Active; growth inhibition (GI) [20]: Not Active; growth inhibition (GI) [21]: Not Active |

Source: ChEMBL document CHEMBL3045743, “Synthesis and herbicidal activity of isoindoline-1,3-dione substituted benzoxazinone derivatives containing a carboxylic ester group” (J Agric Food Chem, 2009)
